MIC data for one molecule are collected here from ChEMBL document CHEMBL3758168, “Hybrid triazoles: Design and synthesis as potential dual inhibitor of growth and efflux inhibition in tuberculosis” (Eur J Med Chem, 2016).

Common to all, as to format: functional
In assay [1] the test system is Mycobacterium tuberculosis. In words: Antibacterial activity against Mycobacterium tuberculosis H37Rv ATCC 27294T assessed as isoniazid MIC at 256 ug/ml after 7 days by microdilution checkerboard assay. The conditions noted are these: 168 h. The procedure, abridged: (§1)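 Two-dimensional checkerboard in H37Rv at 10^5 CFU/ml in MB7H9/OADC. Partner drug (amikacin, EtBr, isoniazid, ofloxacin or rifampin) two-fold serially diluted across columns 3-11. Test compound two-fold serially diluted down rows 2-6. Plates incubated 7 days at 37 °C, then MTT added overnight. […] Run in triplicate.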

Assay [2] has as its system Mycobacterium tuberculosis. Nature of the assay: Antibacterial activity against Mycobacterium tuberculosis H37Rv ATCC 27294T assessed as ofloxacin MIC at 4 ug/ml after 7 days by microdilution checkerboard assay. The note with it: 168 h. The essentials: as §1
For assay [3], the system named is Mycobacterium tuberculosis. Nature of the assay: Antibacterial activity against Mycobacterium tuberculosis H37Rv ATCC 27294T assessed as ofloxacin MIC at 8 ug/ml after 7 days by microdilution checkerboard assay. The conditions noted are these: 168 h. The procedure, abridged: as §1
The subject of assay [4] is Mycobacterium tuberculosis. Nature of the assay: Antibacterial activity against Mycobacterium tuberculosis H37Rv ATCC 27294T assessed as ethidium bromide MIC at 256 ug/ml after 7 days by microdilution checkerboard assay. The conditions noted are these: 168 h. The essentials:
as §1

Assay [5] deals with Mycobacterium tuberculosis. In words: Antibacterial activity against Mycobacterium tuberculosis H37Rv ATCC 27294T assessed as rifampin MIC at 256 ug/ml after 7 days by microdilution checkerboard assay. The conditions noted are these: 168 h. The procedure, abridged:
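M. tuberculosis H37Rv grown in MB7H9 + 10% OADC at 37 °C to OD600 0.8; plates inoculated at 10^5 CFU/ml. Rifampicin two-fold serially diluted across columns, test compound two-fold diluted down rows (two-dimensional checkerboard). Sealed, 37 °C for seven days, then MTT added and incubated overnight. MIC read as no colour change. Triplicate.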

For assay [6], the system named is Mycolicibacterium smegmatis. Nature of the assay: Anti-tubercular activity against Mycobacterium smegmatis MC2 155 ATCC 700084 after 3 days by microdilution method. The conditions noted are these: MC2 155 ATCC 700084, 72 h. The procedure, abridged:
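M. smegmatis mc2155 grown in MB7H9 + 10% OADC at 37 °C with shaking to OD600 0.8. Inoculum set to 0.5 McFarland, diluted 1:100, and mixed 1:1 with two-fold serial dilutions in MB7H9. Plates incubated 3 days at 37 °C with growth and sterility controls. MIC taken as the lowest concentration with no visible growth.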

The subject of assay [7] is Mycobacterium tuberculosis. In words: Antibacterial activity against Mycobacterium tuberculosis H37Rv ATCC 27294T assessed as ofloxacin MIC at 32 ug/ml after 7 days by microdilution checkerboard assay. The conditions noted are these: 168 h. The procedure, abridged:
as §1

The subject of assay [8] is Mycobacterium tuberculosis. Nature of the assay: Antibacterial activity against Mycobacterium tuberculosis H37Rv ATCC 27294T assessed as ofloxacin MIC at 16 ug/ml after 7 days by microdilution checkerboard assay. The note with it: 168 h. The essentials:
as §1

The subject of assay [9] is Mycobacterium tuberculosis. In words: Antibacterial activity against Mycobacterium tuberculosis H37Rv ATCC 27294T assessed as amikacin MIC at 4 ug/ml after 7 days by microdilution checkerboard assay. The conditions noted are these: 168 h. The procedure, abridged: as §1
Assay [10] concerns Mycobacterium tuberculosis. Nature of the assay: Antibacterial activity against Mycobacterium tuberculosis H37Rv ATCC 27294T assessed as ethidium bromide MIC at 128 ug/ml after 7 days by microdilution checkerboard assay. The note with it: 168 h. The procedure, abridged:
as §1

The test system of assay [11] is Mycobacterium tuberculosis. In words: Anti-tubercular activity against Mycobacterium tuberculosis H37Rv ATCC 27294T after 7 days by mircodilution method. The conditions noted are these: 168 h. The essentials:
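H37Rv grown static in MB7H9 + 10% OADC at 37 °C to OD600 0.8, then diluted to about 10^5 cells/ml. Mixed 1:1 with two-fold serial dilutions in MB7H9/OADC and incubated 7 days at 37 °C. MTT added to final 2.5% and plates incubated overnight. MIC is the lowest concentration with no colour change. Run in triplicate.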

Values after ≈ are worked out from the molar mass of the structure shown.

Consider `COc1ccc(CCN(C)CCCC(C#N)(c2ccc(OC)c(OC)c2)C(C)C)cc1OC` (stereo unspecified), for which the MIC in [1] was 0.0125 µg/mL; in assay [2], 2 µg/mL; in [3], 2 µg/mL; in [4] it was 0.781 µg/mL; in assay [5], 0.125 µg/mL; in assay [6] it was 776 µg/mL (≈ 1710 µM). For the same molecule, the minimal inhibitory concentration (MIC) in assay [7] is 2 µg/mL; in assay [8], 2 µg/mL; in assay [9], 2 µg/mL; in [10], 3.12 µg/mL; in assay [11], 128 µg/mL (≈ 282 µM).
